Some results are limits rather than exact numbers.

Usually ED50 stands for the midpoint of the dose-response relation. Low readings indicate greater potency, high ones weaker potency.

The nature of assay [1]: Anticonvulsant activity against audiogenic seizures in DBA/2 mice 30 min after intraperitoneal administration (clonic phase). The class given is functional. To be noted: Mus musculus, ip, 0.5 h. Put shortly: (§1)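 DBA/2 mice, genetically susceptible to sound-induced seizures (8-12 g, 22-25 days old, either sex), were dosed ip in groups of 10 with vehicle or each dose. Dosing solution was freshly prepared in 50% DMSO/50% sterile 0.9% saline. Mice received auditory stimulation 30 min later and were scored for latency and incidence of seizure phases. ED50 per phase was fitted by Litchfield-Wilcoxon, with 95% confidence limits.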

Assay [2] in a line: Anticonvulsant activity against audiogenic seizures in DBA/2 mice 30 min after intraperitoneal administration (tonic phase). Type of assay: functional. To be noted: Mus musculus, ip, 0.5 h. Summed up:
as §1

In assay [1], `COc1cc2c(cc1OC)C(c1ccc(N)cc1)=NNC(=O)C2` showed an ED50 of 15 µmol/kg.

As to `COc1cc2c(cc1OC)C(c1ccc(F)cc1)N(C(C)=O)CC2` (stereo not given), the ED50 in assay [1] was 36.8 µmol/kg; in assay [2], 18 µmol/kg. With `COc1cc2c(cc1OC)C(c1ccc(Br)cc1)N(C(C)=O)CC2` (stereo not given), the figures for the ED50 in assay [1] and in assay [2] were 43.1 µmol/kg and 16.5 µmol/kg, respectively. With `COc1cc2c(cc1OC)C(c1ccc([N+](=O)[O-])cc1)N(C(C)=O)CC2` (stereo not given), the ED50 in assay [1] and in assay [2] was greater than 100 µmol/kg in each case.

Consider `COc1cc2c(cc1OC)C(c1ccc(Cl)cc1)N(C(C)=O)CC2` (stereo not given), for which the ED50 in assay [1] amounted to 4.2 µmol/kg; in assay [2], 2.4 µmol/kg. On to `COc1cc2c(cc1OC)C(c1ccccc1)N(C(C)=O)CC2` (stereo not given), for which the results for the ED50 in assay [1] and in assay [2] were 53.5 µmol/kg and 37.7 µmol/kg, respectively. For `COc1cc2c(cc1OC)C(c1ccc(N)cc1)N(C(C)=O)CC2` (stereo not given), the ED50 came to 32.1 µmol/kg in assay [1] and 21.1 µmol/kg in assay [2]. The corresponding values for `CC(=O)N1N=C(c2ccc(N)cc2)c2cc3c(cc2C[C@H]1C)OCO3` [TALAMPANEL] are 13.4 µmol/kg and 9.7 µmol/kg.

For the origin of these results see ChEMBL document CHEMBL1144927, “Discovery of a novel and highly potent noncompetitive AMPA receptor antagonist” (2003).
